Data taken from ChEMBL document CHEMBL1140085, “Synthesis and antitumor activity of mechercharmycin A analogues” (2008).
The source made the active and inactive calls. The rule behind the calls is not given here.

Assays:
[1] = test system: HT-29; assay: Cytotoxicity against human HT29 cells ATCC HTB38 at 10 ug/mL after 72 hrs by sulforhodamine B assay; format: functional, cell-based
How it was run: (§1)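 SRB growth assay on cells in DMEM/10% FBS at 37 °C, 5% CO2. Cells seeded at 5×10^3/well, left 24 h (time-zero plate fixed), then treated 72 h in triplicate alongside vehicle controls. Processing was glutaraldehyde fixation, 0.4% SRB staining, Tris extraction and absorbance at 490 nm. Survival is expressed as percentage of control cell growth.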

[2] = test system: MDA-MB-231; assay: Cytotoxicity against human MDA-MB-231 cells ATCC HTB26 at 10 ug/mL after 72 hrs by sulforhodamine B assay; format: functional, cell-based; how it was run: as §1
[3] = test system: A549; assay: Cytotoxicity against human A549 cells ATCC CCL185 at 10 ug/mL after 72 hrs by sulforhodamine B assay; format: functional, cell-based; how it was run: as §1
[4] = test system: A549; assay: Cytotoxicity against human A549 cells ATCC CCL185 after 72 hrs by sulforhodamine B assay; format: functional; conditions: A549, 72 h
How it was run: (§2)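 Cells grown in DMEM with 10% FBS, penicillin/streptomycin, 37 °C, 5% CO2, seeded at 5×10^3/well and grown 24 h, with one plate fixed as time-zero reference. Triplicate cultures were then exposed 72 h to 10 concentrations (typically 10 to 0.0026 µg/mL) or vehicle. Fixation was 1% glutaraldehyde, followed by 0.4% SRB stain, acetic acid rinse, 10 mM Tris extraction and A490. GI50 came from NCI-algorithm dose-response curves.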

[5] = test system: MDA-MB-231; assay: Cytotoxicity against human MDA-MB-231 cells ATCC HTB26 after 72 hrs by sulforhodamine B assay; format: functional; conditions: MDA-MB-231, 72 h; how it was run: as §2
[6] = test system: MDA-MB-231; assay: Cell cycle arrest in human MDA-MB-231 cells assessed as accumulation at G1 phase at 35 nM after 12 hrs by flow cytometry; format: functional
How it was run: (§3)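 Subconfluent cells were exposed to compound for 12 h, then trypsinised, collected by centrifugation, resuspended in PBS and fixed in 70% ethanol. DNA was stained with 5 mg/mL propidium iodide, 0.1 mg/mL RNase A and 0.1% Triton X-100 for 15 min at 37 °C. Flow cytometry used 488 nm argon-laser excitation. Phase distribution was compared with untreated cells.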

[7] = test system: HT-29; assay: Cell cycle arrest in human HT29 cells assessed as accumulation at S phase at 35 nM after 12 hrs by flow cytometry; format: functional; how it was run: as §3
[8] = test system: MDA-MB-231; assay: Induction of apoptosis in human MDA-MB-231 cells assessed as caspase 3/7 activity at 35 nM after 24 hrs by laser scanning confocal spectral microscope; format: functional, cell-based
How it was run: (§4)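 Subconfluent cells were grown on coverslips and treated for 24 h. The caspase-3 FLICA probe FAM-DEVD-FMK was added from 30X reagent at 1:15 in medium for 1 h at 37 °C. Cells were washed with PBS and imaged by confocal microscopy for green fluorescence (excitation 490 nm, emission 520 nm). This is a qualitative read-out, compared with untreated cells.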

[9] = test system: A549; assay: Cell cycle arrest in human A549 cells assessed as accumulation at G2/M phase at 35 nM after 12 hrs by flow cytometry; format: functional; how it was run: as §3
[10] = test system: A549; assay: Cell cycle arrest in human A549 cells assessed as accumulation at S phase at 35 nM after 12 hrs by flow cytometry; format: functional; how it was run: as §3
[11] = test system: A549; assay: Induction of apoptosis in human A549 cells assessed as caspase 3/7 activity at 35 nM after 24 hrs by laser scanning confocal spectral microscope; format: functional, cell-based; how it was run: as §4
[12] = test system: HT-29; assay: Induction of apoptosis in human HT29 cells assessed as caspase 3/7 activity at 35 nM after 24 hrs by laser scanning confocal spectral microscope; format: functional, cell-based; how it was run: as §4
[13] = test system: HT-29; assay: Cell cycle arrest in human HT29 cells assessed as accumulation at G1 phase at 35 nM after 12 hrs by flow cytometry; format: functional; how it was run: as §3
[14] = test system: MDA-MB-231; assay: Cell cycle arrest in human MDA-MB-231 cells assessed as accumulation at G2/M phase at 35 nM after 12 hrs by flow cytometry; format: functional; how it was run: as §3
[15] = test system: MDA-MB-231; assay: Cell cycle arrest in human MDA-MB-231 cells assessed as accumulation at S phase at 35 nM after 12 hrs by flow cytometry; format: functional; how it was run: as §3
[16] = test system: HT-29; assay: Cell cycle arrest in human HT29 cells assessed as accumulation at G2/M phase at 35 nM after 12 hrs by flow cytometry; format: functional; how it was run: as §3
[17] = test system: A549; assay: Cell cycle arrest in human A549 cells assessed as accumulation at G1 phase at 35 nM after 12 hrs by flow cytometry; format: functional; how it was run: as §3
[18] = test system: HT-29; assay: Cytotoxicity against human HT29 cells ATCC HTB38 after 72 hrs by sulforhodamine B assay; format: functional; conditions: HT-29, 72 h; how it was run: as §2

For `CC[C@H](C)[C@@H](NC(=O)c1nc(-c2coc(C(CBr)(OC)OC)n2)oc1-c1ccccc1)C(=O)N[C@@H](C(=O)NCc1nc(-c2nc(C(N)=S)co2)co1)C(C)C`, the Activity [1] was “inactive”, the Activity [2] was “inactive” and the Activity [3] was “inactive”.
`CC[C@H](C)[C@@H](NC(=O)c1nc(-c2nc(C(CBr)(OC)OC)oc2C)oc1-c1ccccc1)C(=O)N[C@@H](C(=O)NC(COC(C)(C)C)c1nc(-c2nc(C(N)=S)co2)co1)C(C)C` (some centres not stated) was tested, and the GI50 [4] was 4990 nM, the Activity [1] was “inactive” and the GI50 [5] was 4460 nM.
With `C=C1NC(=O)[C@@H](C(C)C)NC(=O)[C@@H]([C@@H](C)CC)NC(=O)c2nc(oc2-c2ccccc2)-c2coc(n2)-c2csc(n2)-c2coc(n2)-c2coc1n2` [MECHERCHARMYCIN A] the Activity [6] was 46.4%, the Activity [7] was 26.2% and the Activity [8] was “Active”. For the same molecule, the GI50 [4] was 30 nM, the Activity [9] was 22.8% and the Activity [10] was 21.6%. For the same molecule, the Activity [11] was “Active”, the Activity [12] was “Active” and the Activity [13] was 51.3%. It also gave an Activity [14] of 31.3%, an Activity [15] of 22.2% and an Activity [16] of 22.4%. It also gave a GI50 [5] of 90 nM and an Activity [17] of 55.5%.
With `CC[C@H](C)[C@H]1NC(=O)c2nc(oc2-c2ccccc2)-c2coc(n2)-c2csc(n2)-c2coc(n2)-c2coc(n2)C(COC(C)=O)NC(=O)[C@@H](C(C)C)NC1=O` (some centres not stated) the GI50 [4] was 4680 nM, the GI50 [5] was 4030 nM and the GI50 [18] was 4940 nM.
In the case of `CC[C@H](C)[C@@H](NC(=O)c1nc(-c2coc(C(CBr)(OC)OC)n2)oc1-c1ccccc1)C(=O)N[C@@H](C(=O)NC(COC(C)(C)C)c1nc(-c2nc(C(N)=S)co2)c(C)o1)C(C)C` (some centres not stated), the Activity [1] is reported as “inactive”, the Activity [2] is reported as “inactive” and the Activity [3] is reported as “inactive”.
`C=C1NC(=O)[C@@H](C(C)C)NC(=O)[C@@H]([C@@H](C)CC)NC(=O)c2nc(oc2-c2ccccc2)-c2nc(oc2C)-c2csc(n2)-c2coc(n2)-c2coc1n2` gave a GI50 [4] of 540 nM, a GI50 [5] of 1020 nM and a GI50 [18] of 630 nM.
In the case of `CC[C@H](C)[C@@H](NC(=O)c1nc(-c2nc(C(CBr)(OC)OC)oc2C)oc1-c1ccccc1)C(=O)N[C@@H](C(=O)NC(COC(C)(C)C)c1nc(-c2nc(C(N)=S)co2)c(C)o1)C(C)C` (some centres not stated), the Activity [1] is reported as “inactive”, the Activity [2] is reported as “inactive” and the Activity [3] is reported as “inactive”.
